ChEMBL document CHEMBL1129328, “Structure-activity studies of 6-(tetrazolylalkyl)-substituted decahydroisoquinoline-3-carboxylic acid AMPA receptor antagonists. 1. Effects of stereochemistry, chain length, and chain substitution” (J Med Chem, 1996)

Tests used:
[1] = biological target: Glutamate receptor ionotropic, kainate; assay: Binding affinity at Ionotropic glutamate receptor kainate in rat cortical tissue by [3H]-kainic acid displacement.
Procedure, shortened: (§1)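 Displacement of radioligand from rat cortical tissue membranes: [3H]CGS 19755 for NMDA sites, [3H]kainic acid for kainate sites. Each determination run in triplicate unless otherwise indicated.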

[2] = biological target: T1, Glutamate receptor ionotropic, AMPA (Rattus norvegicus, UniProt P19490+P19491+P19492+P19493); assay: AMPA receptor antagonistic activity as inhibition of depolarizations induced by 40 uM AMPA in rat cortical slice preparation; assay type: functional
[3] = biological target: Glutamate NMDA receptor; assay: (§2) Compound was tested for NMDA receptor antagonistic activity by measuring its ability to inhibit depolarizations induced by 40 uM NMDA in rat cortical slice preparation.; assay type: functional
[4] = biological target: Glutamate receptor ionotropic, kainate; assay type: functional
[5] = biological target: T1, Glutamate receptor ionotropic, AMPA; assay: Binding affinity at Ionotropic glutamate receptor AMPA in rat cortical tissue by [3H]AMPA displacement.
[6] = biological target: Glutamate NMDA receptor; assay: Binding affinity at N-methyl-D-aspartate glutamate receptor in rat cortical tissue by [3H]-CGS- 19755 displacement.; procedure, shortened: as §1
[7] = biological target: T1, Glutamate receptor ionotropic, AMPA; assay: Compound was tested for AMPA receptor antagonistic activity by measuring its ability to inhibit depolarizations induced by 40 uM AMPA in rat cortical slice preparation; assay type: functional
Procedure, shortened: (§3)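 Rat cortical slice (cortical wedge) preparation. Antagonism measured as inhibition of depolarizations evoked by 40 uM AMPA (a few cases 40 uM quisqualic acid instead) or 40 uM NMDA. Compounds were also applied alone to check for agonist activity.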

[8] = biological target: T1, Glutamate receptor ionotropic, AMPA; assay: Compound was tested for AMPA receptor antagonistic activity by measuring its ability to inhibit depolarizations induced by 40 uM quisqualic acid in rat cortical slice preparation.; assay type: functional; procedure, shortened: as §3
[9] = biological target: Glutamate NMDA receptor (Rattus norvegicus) (UniProt P35439+Q00959+Q00960+Q00961+Q62645+Q8VHN2+Q9R1M7); assay: as §2; assay type: functional; procedure, shortened: as §3

| SMILES | IC50 [1] [µM] | IC50 [2] [µM] | IC50 [3] [µM] | IC50 [4] [µM] | IC50 [5] [µM] | IC50 [6] [µM] | IC50 [7] [µM] | IC50 [8] [µM] | inhibition [9] [%] |
| --- | --- | --- | --- | --- | --- | --- | --- | --- | --- |
| O=C(O)C1Cc2cc(CCc3nnn[nH]3)ccc2CN1 (stereo not drawn) | > 10 | > 100 | > 100 | > 100 | > 100 | > 10 |  |  |  |
| O=C(O)[C@@H]1C[C@H]2C[C@@H](c3nnn[nH]3)CC[C@H]2CN1 | 31.8 | 40.9 | 7.5 | > 100 | 12.8 |  |  |  |  |
| O=CN(Cc1nn[nH]n1)[C@H]1CC[C@H]2CN[C@H](C(=O)O)C[C@H]2C1 | > 100 |  |  |  | 23.1 | > 100 |  |  |  |
| O=C(O)[C@@H]1C[C@H]2C[C@@H](Cc3nnn[nH]3)CC[C@H]2CN1 | > 100 |  | 1.4 | > 100 | 84.5 | 0.94 |  | > 100 |  |
| O=C(O)[C@@H]1C[C@H]2C[C@H](CCc3nnn[nH]3)CC[C@H]2CN1 | 180 | > 100 |  | > 100 | 59.6 | 60.6 |  |  |  |
| O=C(O)[C@@H]1C[C@H]2C[C@@H](OCc3nn[nH]n3)CC[C@H]2CN1 | 55 | 29.5 | 28.3 | > 100 | 24 | 5.9 |  |  |  |
| CC(Cc1nnn[nH]1)[C@H]1CC[C@H]2CN[C@H](C(=O)O)C[C@H]2C1 (stereo partly drawn) | 35 |  | > 100 | 58 | 3 | 53.2 | 6 |  |  |
| O=C(O)[C@@H]1C[C@H]2C[C@@H](CCc3nnn[nH]3)CC[C@@H]2CN1 | > 100 | > 100 | > 100 | > 100 | > 100 | > 100 |  |  |  |

More lines, now with the values ahead:

| IC50 [1] [µM] | IC50 [2] [µM] | IC50 [3] [µM] | IC50 [4] [µM] | IC50 [5] [µM] | IC50 [6] [µM] | IC50 [7] [µM] | IC50 [8] [µM] | inhibition [9] [%] | SMILES |
| --- | --- | --- | --- | --- | --- | --- | --- | --- | --- |
| > 100 | 27.6 | > 100 | < 100 | 57 | > 100 |  |  |  | O=C(O)[C@@H]1C[C@H]2C[C@@H](CCCCc3nnn[nH]3)CC[C@H]2CN1 |
| > 100 |  | 100 | 23.6 | 9.8 | 15.1 | 9 |  |  | O=C(O)[C@@H]1C[C@H]2C[C@@H](C(Cc3nnn[nH]3)c3ccccc3)CC[C@H]2CN1 (stereo partly drawn) |
| 18.7 |  | > 100 | > 100 | 16.8 | 27 |  | 22 |  | O=C(O)[C@@H]1C[C@H]2C[C@@H](CCCc3nnn[nH]3)CC[C@H]2CN1 |
| 27.3 |  |  |  | 4.21 | > 100 |  |  |  | CC(C[C@H]1CC[C@H]2CN[C@H](C(=O)O)C[C@H]2C1)c1nnn[nH]1 (stereo partly drawn) |
| > 100 | > 100 | > 100 | > 100 | > 100 | > 10 |  |  |  | O=C(O)[C@H]1C[C@H]2CC(CCc3nnn[nH]3)CC[C@H]2CN1 (stereo partly drawn) |
| 247 | 6 | 61.3 | 31.7 |  |  |  |  |  | O=C(O)[C@@H]1C[C@H]2C[C@@H](CCc3nn[nH]n3)CC[C@H]2CN1 [TEZAMPANEL ANHYDROUS] |
| > 100 | > 100 | 13.6 | > 100 | > 100 | 5.3 |  |  |  | O=C(O)[C@@H]1C[C@H]2C[C@H](OCc3nn[nH]n3)CC[C@H]2CN1 |
| > 100 | > 100 | > 100 | > 100 | > 100 | 65.8 |  |  |  | CN(Cc1nn[nH]n1)[C@H]1CC[C@H]2CN[C@H](C(=O)O)C[C@H]2C1 |
| > 100 | > 100 |  | > 100 | > 100 | 12.8 |  |  | 50 | O=C(O)[C@@H]1NCC[C@H]2CC(CCc3nnn[nH]3)CC[C@H]21 (stereo partly drawn) |
| > 100 | 69.3 | 33.4 | > 100 | > 100 | 11.5 |  |  |  | O=C(O)[C@@H]1C[C@H]2C[C@@H](NCc3nn[nH]n3)CC[C@H]2CN1 |
